Assay [1] concerns the target T1, 5-hydroxytryptamine receptor 2B (Rattus norvegicus, UniProt P30994). Description: Antagonistic against 5-hydroxytryptamine 2B receptor. It is filed as functional. As to conditions: read-out: pA2 (converted).
The target of assay [2] is T1, 5-hydroxytryptamine receptor 2B. Description: Antagonistic activity against 5-hydroxytryptamine 2B receptor obtained from rat stomach fundus preparation. The format is functional, tissue-based. The following applies: read-out: pA2 (converted).
In assay [3] the test system is Rattus norvegicus. Description: Compound was tested for its activity for maximal correct- drug lever responding at doses 2 mg/Kg in rat; Range 0-8%. The format is functional. The procedure, abridged:
(§1)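 Rats were trained in a two-lever drug discrimination procedure to tell 5-methoxy-N,N-dimethyltryptamine hydrogen oxalate (1.5 mg/kg) from saline. Each challenge dose was given to three to six rats, and the percentage of drug-lever responding was recorded.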

The subject of assay [4] is Rattus norvegicus. Description: Compound was tested for its activity for maximal correct- drug lever responding at doses 5 mg/Kg in rat; Range 0-8%. The format is functional. The procedure, abridged:
as §1

Assay [5] deals with Rattus norvegicus. Description: Compound was tested for its activity for maximal correct- drug lever responding at doses 3 mg/Kg in rat; Range 0-8%. The format is functional. The procedure, abridged:
as §1

Assay [6] addresses Serotonin (5-HT) receptor. Description: (§2) Antagonistic activity of corresponding methoxy compound against serotonin 5-HT receptor. It is filed as functional.
The target in assay [7] is T1, 5-hydroxytryptamine receptor 2B. The description is as §2. The following applies: read-out: pA2 (converted). The format is functional.

In general, pA2 refers to the negative logarithm of the molar antagonist concentration that doubles the agonist concentration needed for the same response.

T1 sequence (P30994 whole entry): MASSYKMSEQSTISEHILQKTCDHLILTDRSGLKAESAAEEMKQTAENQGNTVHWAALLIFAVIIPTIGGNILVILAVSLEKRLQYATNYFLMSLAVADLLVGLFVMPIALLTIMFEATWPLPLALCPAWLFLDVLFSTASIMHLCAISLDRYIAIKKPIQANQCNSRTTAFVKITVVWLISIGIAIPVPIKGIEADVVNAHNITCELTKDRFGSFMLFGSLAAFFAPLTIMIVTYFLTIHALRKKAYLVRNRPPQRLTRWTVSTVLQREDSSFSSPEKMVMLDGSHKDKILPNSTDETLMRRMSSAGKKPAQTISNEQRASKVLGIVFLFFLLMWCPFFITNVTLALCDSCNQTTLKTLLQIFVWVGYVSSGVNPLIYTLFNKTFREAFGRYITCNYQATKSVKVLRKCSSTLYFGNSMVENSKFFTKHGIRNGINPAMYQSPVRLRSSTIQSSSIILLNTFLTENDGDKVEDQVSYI

In the case of `COc1cc(CC(C)N)c(O)cc1C` (centres undefined), the Kb in assay [1] is 75.9 nM; in assay [2], 36.3 nM.
For the compound `COc1cc(CC(C)N)ccc1O` (stereo not drawn) [3-O-METHYL-ALPHA-METHYLDOPAMINE], the Kb in assay [1] is 3550 nM; in assay [2], 6460 nM.
On to `COc1ccc(O)c(CC(C)N)c1` (centres undefined), for which the Kb in assay [1] is 148 nM; in assay [2], 100 nM.
The matching figures for `COc1ccc(O)c(CC(C)N(C)C)c1` (centres undefined): 316 nM and 166 nM.
`COc1cc(C)c(O)cc1CC(C)N` (centres undefined): the Kb in assay [1] was 75.9 nM; in assay [2], 12.3 nM. The Activity in assay [3], in assay [4] and in assay [5] was 0% each time.
Consider `COc1ccc(O)c(CCN(C)C)c1`, for which the Kb in assay [1] was 302 nM; in assay [2] it was 145 nM.
Consider `NCCc1ccccc1O`, for which the pA2 in assay [6] worked out at 5.52.
Take `COc1ccc(CC(C)N)cc1O` (centres undefined): the figures for the Kb in assay [1] and in assay [2] were 3550 nM and 135 nM, respectively.
For `COc1ccc(OCc2ccccc2)c(CCN(C)C)c1`, in that order: 302 nM and 3630 nM.
As for `NCCc1ccc(O)cc1` [TYRAMINE], in assay [7], the Kb was 7.94 µM.
Take `COc1ccc(CC(C)N)c(O)c1` (centres undefined): the Kb in assay [1] was 2510 nM.
In the case of `COc1ccc(O)c(CCN)c1`, the Kb was 141 nM in assay [1] and 79.4 nM in assay [2].

(Values after ChEMBL document CHEMBL1121619, “Demethyl analogues of psychoactive methoxyphenalkylamines: synthesis and serotonin receptor affinities” (J Med Chem, 1980).)
